# Data: ChEMBL document CHEMBL3392953, “Synthesis and biological evaluation of furanoallocolchicinoids” (J Med Chem, 2015)
# Activity calls are given as the source filed them. No cut-off for these calls is given here.
# Key:
# [1] = Induction of apoptosis in mouse W1308 cells assessed as pre-apoptotic cells level at 200 nM after 48 hrs by 3,3'-dihexyloxacarbocyanine iodide and propidium iodide staining based flow cytometry (reference value: 17%); type: functional
# [2] = Inhibition of lamb brain tubulin polymerization assessed as reduction in microtubule assembly by spectrophotometry; parameters: species or system Ovis aries
# Procedure, shortened: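 Tubulin purified from lamb brain by ammonium sulfate fractionation and ion-exchange chromatography. Assembly in 20 mM sodium phosphate, 1 mM EGTA, 10 mM MgCl2, 3.4 M glycerol, 1 mM GTP, pH 6.5, started by warming to 37 °C; turbidity followed at 350 nm over time. Inhibition plotted against ligand:tubulin molar ratio.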
# [3] = system: ASPC1; assay: Cytotoxicity against human AsPC1 cells after 72 hrs by MTT assay; type: functional, cell-based; details: ASPC1, 72 h
# Procedure, shortened: (§1)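 Cells seeded at 3x10^5 cells/mL 24 h before assay (HEK293, AsPC-1 in DMEM; Jurkat, W1308 in RPMI-1640; 10% FCS, 2-ME). Tenfold dilutions from […] to 1 nM added; untreated cells as controls. 72 h incubation, MTT 250 µg/ml added for last 6 h, formazan dissolved in DMSO, OD read. IC50 from titration curves; inhibition index = 1 − OD(treated)/OD(control).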
# [4] = system: Jurkat; assay: Growth inhibition of human Jurkat cells at 100 uM after 72 hrs by MTT assay; type: functional; details: read-out: GI
# [5] = system: HEK293; assay: Cytotoxicity against HEK293 cells after 72 hrs by MTT assay; type: functional, cell-based; details: Homo sapiens, HEK293, 72 h; procedure, shortened: as §1
# [6] = system: HEK293; assay: Growth inhibition of HEK293 cells at 100 uM after 72 hrs by MTT assay; type: functional; details: Homo sapiens, HEK293, 72 h; read-out: GI
# [7] = Cytotoxicity against mouse W1308 cells after 72 hrs by MTT assay; type: functional, cell-based; details: W1308, 72 h; procedure, shortened: as §1
# [8] = system: ASPC1; assay: Growth inhibition of human AsPC1 cells at 100 uM after 72 hrs by MTT assay; type: functional; details: ASPC1, 72 h, read-out: GI
# [9] = Induction of apoptosis in mouse W1308 cells assessed as apoptotic cells level at 200 nM after 48 hrs by 3,3'-dihexyloxacarbocyanine iodide and propidium iodide staining based flow cytometry (reference value: 11%); type: functional
# [10] = system: Jurkat; assay: Cytotoxicity against human Jurkat cells after 72 hrs by MTT assay; type: functional, cell-based; procedure, shortened: as §1
# [11] = Growth inhibition of mouse W1308 cells at 100 uM after 72 hrs by MTT assay; type: functional; details: W1308, 72 h, read-out: GI
# [12] = Reduction in blood-brain barrier permeability in […]; type: ADME, tissue-based, C57BL/6, Endothelial cell; parameters: scale not given: the % may be the effect or the level left; details: mouse
# Procedure, shortened: (§2)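 Intact mice, 6–8 wk, 3 per group; compound dissolved in DMSO at 20 mM, 4 µl diluted into 200 µl saline (1 mg/kg), mixed with 50 µl rhodamine B, single i.v. injection; controls DMSO plus rhodamine B. Killed 4 h later; organs cut, extracted in 0.3N acid in ethanol 2 h at 37 °C, centrifuged, supernatant fluorescence read with 540 nm filter.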
# [13] = system: HEK293; assay: Induction of cell cycle arrest in HEK293 cells assessed as accumulation at G2/M phase at 200 nM after 72 hrs by propidium iodide staining based flow cytometry (reference value: 21 +/- 2%); type: functional, Homo sapiens
# [14] = system: Jurkat; assay: Induction of cell cycle arrest in human Jurkat cells assessed as accumulation at G1 phase at 200 nM after 72 hrs by propidium iodide staining based flow cytometry (reference value: 72 +/ 4%); type: functional
# [15] = system: ASPC1; assay: Induction of cell cycle arrest in human AsPC1 cells assessed as accumulation at G1 phase at 200 nM after 72 hrs by propidium iodide staining based flow cytometry (reference value: 65 +/ 3%); type: functional
# [16] = (§3) Toxicity in ip dosed C57BL/6 mouse measured after 24 to 48 hrs; type: organism-based; details: C57BL/6, mouse, in vivo
# Procedure, shortened: (§4)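 Acute toxicity: single doses given i.p. or i.v. to 6–8 wk C57BL/6 mice to determine LD100 and LD50; lethality observed 24–48 h after injection.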
# [17] = system: Mus musculus; assay: as §3; type: organism-based; details: mouse, in vivo; procedure, shortened: as §4
# [18] = system: Mus musculus; assay: Toxicity in mouse MMTV-Wnt-1 cells implanted C57BL/6 mouse assessed as induction of neurological symptoms at 0.4 mg/kg, iv once weekly for four weeks; type: organism-based; parameters: dose 0.4 mg/kg, route intravenous; details: in vivo
# Procedure, shortened: (§5)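 C57BL/6 mice, 6–8 wk, inoculated subcutaneously with Wnt-1 tumor cells in 50 µl PBS into left inguinal fat pad under anesthesia. Treatment started at day 27 in mice with palpable tumors (n=7 per group). Compound in 200 µl saline given i.v. into orbital sinus at days 27, 34, 41, 48; controls received saline. Tumors measured by caliper twice weekly, volume (W²×L)/2. Study ended day 51.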
# [19] = Induction of cell cycle arrest in mouse W1308 cells assessed as accumulation at G2/M phase at 200 nM after 72 hrs by propidium iodide staining based flow cytometry (reference value: 56 +/ 1%); type: functional
# [20] = system: ASPC1; assay: Induction of apoptosis in human AsPC1 cells at 200 nM after 72 hrs by propidium iodide staining based flow cytometry (reference value: 2.2 +/ 0.1%); type: functional
# [21] = system: Mus musculus; assay: Toxicity in C57BL/6 mouse assessed as interphase microtubule de-stabilizing activity by measuring influx of rhodamine in to spleen at 1 mg/kg, iv co-administered with rhodamine B by fluorimetry; type: organism-based; parameters: dose 1 mg/kg, route intravenous; details: in vivo; procedure, shortened: as §2
# [22] = system: Mus musculus; assay: Toxicity in mouse MMTV-Wnt-1 cells implanted C57BL/6 mouse assessed as induction of weight loss at 0.4 mg/kg, iv once weekly for four weeks; type: organism-based; parameters: dose 0.4 mg/kg, route intravenous; details: in vivo; procedure, shortened: as §5
# [23] = system: HEK293; assay: Induction of apoptosis in HEK293 cells at 200 nM after 72 hrs by propidium iodide staining based flow cytometry (reference value: 3 +/- 1%); type: functional, Homo sapiens
# [24] = system: Mus musculus; assay: Toxicity in C57BL/6 mouse assessed as interphase microtubule de-stabilizing activity by measuring leakage of rhodamine through the gut at 1 mg/kg, iv co-administered with rhodamine B by fluorimetry; type: organism-based; parameters: dose 1 mg/kg, route intravenous; details: in vivo; procedure, shortened: as §2
# [25] = system: ASPC1; assay: Induction of apoptosis in human AsPC1 cells assessed as cell fractionation level at 200 nM after 72 hrs by Hoechst 33342 and mitotracker red staining based confocal microscopy; type: functional
# Procedure, shortened: (§6)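 AsPC-1 cells grown overnight on coverslips, then cultured 72 h with compound at various concentrations in complete medium. Hoechst 33342 and MitoTracker Red added for 1 h; cells fixed in 1% paraformaldehyde, mounted in Mowiol, and examined by confocal microscopy for nuclear and mitochondrial morphology.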
# [26] = (§7) Toxicity in iv dosed C57BL/6 mouse measured after 24 to 48 hrs; type: organism-based; details: C57BL/6, mouse, in vivo; procedure, shortened: as §4
# [27] = system: Mus musculus; assay: as §7; type: organism-based; details: mouse, in vivo; procedure, shortened: as §4
# [28] = system: Mus musculus; assay: Antitumor activity against mouse MMTV-Wnt-1 cells implanted in C57BL/6 mouse assessed as reduction in tumor volume at 0.4 mg/kg, iv once weekly for four weeks; type: functional, organism-based; parameters: dose 0.4 mg/kg; procedure, shortened: as §5
# [29] = system: ASPC1; assay: Induction of apoptosis in human AsPC1 cells assessed as mitochondria enlargement at 200 nM after 72 hrs by Hoechst 33342 and mitotracker red staining based confocal microscopy; type: functional, cell-based; procedure, shortened: as §6
# [30] = system: ASPC1; assay: Induction of apoptosis in human AsPC1 cells assessed as mitochondria depolarization at 200 nM after 72 hrs by Hoechst 33342 and mitotracker red staining based confocal microscopy; type: functional, cell-based; procedure, shortened: as §6
# [31] = system: Jurkat; assay: Induction of cell cycle arrest in human Jurkat cells assessed as G1/G2 phas e-ratio at 200 nM after 72 hrs by propidium iodide staining based flow cytometry (reference value: 2.7); type: functional
# [32] = system: Mus musculus; assay: Toxicity in C57BL/6 mouse assessed as interphase microtubule de-stabilizing activity by measuring influx of rhodamine in to heart at 1 mg/kg, iv co-administered with rhodamine B by fluorimetry; type: organism-based; parameters: dose 1 mg/kg, route intravenous; details: in vivo; procedure, shortened: as §2
# [33] = system: HEK293; assay: Induction of cell cycle arrest in HEK293 cells assessed as accumulation at G1 phase at 200 nM after 72 hrs by propidium iodide staining based flow cytometry (reference value: 76 +/ 5%); type: functional, Homo sapiens
# [34] = Induction of apoptosis in mouse W1308 cells 200 nM after 72 hrs by propidium iodide staining based flow cytometry (reference value: 0.3 +/ 0.1); type: functional
# [35] = system: ASPC1; assay: Induction of apoptosis in human AsPC1 cells assessed as apoptotic body formation at 200 nM after 72 hrs by Hoechst 33342 and mitotracker red staining based confocal microscopy; type: functional, cell-based; procedure, shortened: as §6
# [36] = Induction of cell cycle arrest in mouse W1308 cells assessed as accumulation at G1 phase at 200 nM after 72 hrs by propidium iodide staining based flow cytometry (reference value: 43 +/ 2%); type: functional
# [37] = system: HEK293; assay: Induction of cell cycle arrest in HEK293 cells assessed as G1/G2 phase ratio at 200 nM after 72 hrs by propidium iodide staining based flow cytometry (reference value: 3.6); type: functional, Homo sapiens
# [38] = system: ASPC1; assay: Induction of cell cycle arrest in human AsPC1 cells assessed as accumulation at G2/M phase at 200 nM after 72 hrs by propidium iodide staining based flow cytometry (reference value: 34 +/ 3%); type: functional
# [39] = system: Mus musculus; assay: Toxicity in mouse MMTV-Wnt-1 cells implanted C57BL/6 mouse assessed as induction of behavior changes at 0.4 mg/kg, iv once weekly for four weeks; type: organism-based; parameters: dose 0.4 mg/kg, route intravenous; details: in vivo; procedure, shortened: as §5
# [40] = Induction of cell cycle arrest in mouse W1308 cells assessed as G1/G2 phase ratio at 200 nM after 72 hrs by propidium iodide staining based flow cytometry (reference value: 0.8); type: functional
# [41] = system: Jurkat; assay: Induction of cell cycle arrest in human Jurkat cells assessed as accumulation at G2/M phase at 200 nM after 72 hrs by propidium iodide staining based flow cytometry (reference value: 27 +/ 2%); type: functional
# [42] = system: ASPC1; assay: Induction of apoptosis in human AsPC1 cells assessed as double nucleated cells level at 200 nM after 72 hrs by Hoechst 33342 and mitotracker red staining based confocal microscopy; type: functional, cell-based; procedure, shortened: as §6
# [43] = system: Jurkat; assay: Induction of apoptosis in human Jurkat cells at 200 nM after 72 hrs by propidium iodide staining based flow cytometry (reference value: 0.9 +/ 0.2%); type: functional
# [44] = system: ASPC1; assay: Induction of cell cycle arrest in human AsPC1 cells assessed as G1/G2 phase ratio at 200 nM after 72 hrs by propidium iodide staining based flow cytometry (reference value: 1.9); type: functional
compound,measurement,setting,value
COc1cc2c(c(OC)c1OC)-c1cc3cc(C(C)O)oc3cc1[C@@H](NC(C)=O)CC2 (stereo not given in full),Activity,[1],29%
same,IC50,[2],0.3 molar ratio
same,IC50,[3],< 0.2 µM
same,inhibition of growth at 100 µM,[4],60%
same,IC50,[5],< 0.2 µM
same,inhibition of growth at 100 µM,[6],60%
same,IC50,[7],< 0.2 µM
same,inhibition of growth at 100 µM,[8],60%
same,Activity,[9],20%
same,IC50,[10],< 0.2 µM
same,inhibition of growth at 100 µM,[11],60%
COc1cc2c(c(OC)c1OC)-c1cc3cc(CO)oc3cc1[C@@H](NC(C)=O)CC2,Activity,[1],14%
same,IC50,[2],0.08 molar ratio
same,Activity,[12],40%
same,IC50,[3],< 0.05 µM
same,Activity,[13],72%
same,inhibition of growth at 100 µM,[4],60%
same,Activity,[14],34%
same,Activity,[15],27%
same,LD50,[16],0.3 mg/kg
same,LD100,[17],0.8 mg/kg
same,Activity,[18],Non-toxic
same,Activity,[19],80%
same,Activity,[20],1.2%
same,IC50,[5],< 0.02 µM
same,Activity,[21],Toxic
same,Activity,[22],Non-toxic
same,Activity,[23],6%
same,inhibition of growth at 100 µM,[6],60%
same,Activity,[24],Toxic
same,Activity,[25],Active
same,IC50,[7],< 0.02 µM
same,LD50,[26],0.8 mg/kg
same,LD100,[27],2 mg/kg
same,growth inhibition (GI),[28],Active
same,inhibition of growth at 100 µM,[8],60%
same,Activity,[29],Active
same,Activity,[9],11%
same,Activity,[30],Active
same,Ratio,[31],0.6
same,Activity,[32],Toxic
same,Activity,[33],22%
same,Activity,[34],2.3%
same,Activity,[35],Active
same,Activity,[36],18%
same,Ratio,[37],0.3
same,Activity,[38],72%
same,Activity,[39],Non-toxic
same,Ratio,[40],0.2
same,Activity,[41],62%
same,Activity,[42],Active
same,Activity,[43],2.2%
same,Ratio,[44],0.7
same,IC50,[10],< 0.02 µM
same,inhibition of growth at 100 µM,[11],60%
